Experimental data gathered from unrelated publications.
Compare with care: the assays were run in different laboratories.
CHRNA9: Neuronal acetylcholine receptor subunit alpha-9 (CHRNA9, Homo sapiens, UniProt Q9UGM1)
HRH1: Histamine H1 receptor (HRH1, Homo sapiens, UniProt P35367)
CA9: Carbonic anhydrase 9 (CA9, Homo sapiens, UniProt Q16790)
emrE: emrE (Escherichia coli, UniProt P23895)
MAOB: Amine oxidase [flavin-containing] B (MAOB, Homo sapiens, UniProt P27338)

| SMILES | target | assay | system | conditions | measurement | value |
| --- | --- | --- | --- | --- | --- | --- |
| CN1CC[C@@]2(C)c3cc(OC(=O)Nc4ccccc4)ccc3N(C)[C@@H]12 | Retinaldehyde dehydrogenase 3 (ALDH1A3, Homo sapiens, UniProt P47895) | enzyme activity, inhibitor | – | – | IC50 | < 10 µM |
| CCC[N+]1(C)CCN(c2ccccc2)CC1 | CHRNA9 | ion current, agonist, two-electrode voltage clamp | – | oocytes | EC50 | 60 µM |
| CCCCC1CNC2CCc3ccc(OC)cc3C12 (racemic) | HRH1 | ligand displacement, radioligand | – | – | Ki | 0.135 µM |
| CCC[N+]1(CC)CCN(c2ccc(C#N)cc2)CC1 | CHRNA9 | ion current, agonist, two-electrode voltage clamp | – | oocytes | EC50 | 1.9 µM |
| CCOC(=O)c1ccc(OC(=O)CCCCCN=C(N)N)cc1 | Urokinase-type plasminogen activator (PLAU, Homo sapiens, UniProt P00749) | enzyme activity, inhibitor | – | – | IC50 | 0.0236 µM |
| Cc1c(Cl)c(=O)oc2cc(OCCCC[Se]C#N)ccc12 | CA9 | enzyme activity, inhibitor, stopped-flow | – | – | Ki | 0.0429 µM |
| Cc1nccc2c1[nH]c1ccccc12 | emrE | binding, fluorescence | – | – | Kd | 46 µM |
| COc1cc2c(cc1OC)CN(CCc1ccc(NC(=O)c3cccc4c(=O)c5cccc(OC)c5[nH]c34)cc1)CC2 | HRH1 | cell-free assay | – | – | Ki | > 10 µM |
| CC[C@H](C)[C@H](N)C(=O)N1CCC[C@H]1C(=O)N1CCC[C@H]1C(=O)NCC(=O)N[C@H](C(=O)N1CCC[C@H]1C(=O)N[C@@H](Cc1ccc(O)cc1)C(=O)O)C(C)C | MAOB | enzyme activity, inhibitor, fluorescence | – | – | IC50 | 9410 µM |
| C[n+]1ccc(-c2cc[n+](C)cc2)cc1 | emrE | binding, fluorescence | – | – | Kd | 73 µM |
| CC1=C(O)C(=O)C=C2C1=CC=C1[C@@]2(C)CC[C@@]2(C)[C@@H]3C[C@](C)(C(=O)O)CC[C@]3(C)CC[C@]12C | Cytochrome P450 3A5 (CYP3A5, Homo sapiens, UniProt P20815) | binding, BLI | SAS | – | Kd | 2.07 µM |
| N#C[Se]CCCCOc1ccc2c(-c3ccccc3)cc(=O)oc2c1 | CA9 | enzyme activity, inhibitor, stopped-flow | – | – | Ki | 0.211 µM |
| CC[C@H](C)[C@H](NC(=O)[C@H](C)NC(=O)[C@H](CCC(=O)O)NC(=O)[C@H](Cc1c[nH]cn1)NC(=O)[C@H](CC(C)C)NC(=O)[C@@H](NC(=O)[C@H](Cc1ccccc1)NC(=O)[C@H](CO)NC(=O)[C@@H](NC(=O)[C@H](CC(C)C)NC(=O)[C@H](CC(=O)O)NC(=O)[C@H](CC(C)C)NC(=O)[C@@H]1CCCN1)[C@@H](C)O)C(C)C)C(=O)O | MAOB | enzyme activity, inhibitor, fluorescence | – | – | IC50 | 1900 µM |
